Assay results from ChEMBL document CHEMBL4321819, “Simple Structural Modifications Converting a Bona fide MDM2 PROTAC Degrader into a Molecular Glue Molecule: A Cautionary Tale in the Design of PROTAC Degraders” (J Med Chem, 2019).
The source made the active and inactive calls. The rule behind the calls is not given here.

What was measured:
[1] = Antiproliferative activity against human RS4:11/IRMI-2 cells harboring p53 hotspot mutation Y236H/R249G assessed as MDM2-independent cell growth inhibition after 4 days by WST-8 assay; format: functional, cell-based; conditions: RS4-11, 96 h
Outline: (§1)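 Leukemia cells seeded at 10000–20000 cells/well, breast cancer lines at 5000–10000 cells/well. Serially diluted compound added, then 4 days at 37 °C, 5% CO2. Growth read with WST-8 reagent after at least 1 h, absorbance at 450 nm. RS4;11, MOLM-13 and breast lines were grown in RPMI 1640; MV-4-11 and HL-60 in IMDM; all with 10% FBS. Mean ± SE, at least three independent experiments.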

MDA-MB-231 [2] = experiment: Antiproliferative activity against human MDA-MB-231 cells harboring mutant p53 assessed as cell growth inhibition after 4 days by WST-8 assay; format: functional, cell-based; outline: as §1
[3] = Antiproliferative activity against human RS4:11/IRMI-2 cells harboring p53 hotspot mutation Y236H/R249G assessed as cell growth inhibition without interaction with cereblon after 4 days by WST-8 assay; format: functional, cell-based; conditions: RS4-11, 96 h; outline: as §1
MDA-MB-468 [4] = experiment: Antiproliferative activity against human MDA-MB-468 cells transfected with MDM2 siRNA assessed as cell growth inhibition after 4 days by WST-8 assay; format: functional, cell-based; conditions: MDA-MB-468, 96 h
Outline: (§2)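 MDA-MB-231 or MDA-MB-468 cells transfected for 2 days using Lipofectamine RNAiMAX with MDM2 siRNA, one of two CRBN siRNAs, or non-targeting control siRNA. Compound then added and growth read by WST-8 at 450 nm.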

MDA-MB-468 [5] = experiment: Antiproliferative activity against human MDA-MB-468 cells assessed as cell growth inhibition after 4 days in presence of control siRNA for 3 days followed by compound treatment by WST-8 assay; format: functional, cell-based
MDA-MB-231 [6] = experiment: Antiproliferative activity against human MDA-MB-231 cells transfected with CRBN siRNA LQ-021086-10-0002 assessed as cell growth inhibition after 4 days by WST-8 assay; format: functional, cell-based; conditions: MDA-MB-231, 72 h, in the assay text read “after 3 days” for “after 4 days”; outline: as §2
MDA-MB-231 [7] = experiment: Antiproliferative activity against human MDA-MB-231 cells transfected with CRBN siRNA LQ-021086-11-0002 assessed as cell growth inhibition after 4 days by WST-8 assay; format: functional, cell-based; conditions: MDA-MB-231, 96 h; outline: as §2
MDA-MB-468 [8] = experiment: Antiproliferative activity against human MDA-MB-468 cells harboring mutant p53 assessed as cell growth inhibition without interaction with cereblon after 4 days by WST-8 assay; format: functional, cell-based; conditions: MDA-MB-468, 96 h
MDA-MB-468 [9] = experiment: Antiproliferative activity against human MDA-MB-468 cells transfected with CRBN siRNA LQ-021086-10-0002 assessed as cell growth inhibition after 4 days by WST-8 assay; format: functional, cell-based; conditions: MDA-MB-468, 96 h; outline: as §2
[10] = molecular target: T1, E3 ubiquitin-protein ligase Mdm2 (Homo sapiens, UniProt Q00987); experiment: Displacement of PMDM6-F fluorescent probe from human recombinant His-tagged MDM2 (1 to 118 residues) after 15 mins by fluorescence polarization assay
Outline: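 Recombinant human His-tagged MDM2 (residues 1–118) with a FAM-labelled p53-based peptide as fluorescent probe; competitive fluorescence-polarization binding. Mean ± standard error from at least three independent experiments.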
Target sequence in this assay (Q00987 whole entry, the tested form may be a part): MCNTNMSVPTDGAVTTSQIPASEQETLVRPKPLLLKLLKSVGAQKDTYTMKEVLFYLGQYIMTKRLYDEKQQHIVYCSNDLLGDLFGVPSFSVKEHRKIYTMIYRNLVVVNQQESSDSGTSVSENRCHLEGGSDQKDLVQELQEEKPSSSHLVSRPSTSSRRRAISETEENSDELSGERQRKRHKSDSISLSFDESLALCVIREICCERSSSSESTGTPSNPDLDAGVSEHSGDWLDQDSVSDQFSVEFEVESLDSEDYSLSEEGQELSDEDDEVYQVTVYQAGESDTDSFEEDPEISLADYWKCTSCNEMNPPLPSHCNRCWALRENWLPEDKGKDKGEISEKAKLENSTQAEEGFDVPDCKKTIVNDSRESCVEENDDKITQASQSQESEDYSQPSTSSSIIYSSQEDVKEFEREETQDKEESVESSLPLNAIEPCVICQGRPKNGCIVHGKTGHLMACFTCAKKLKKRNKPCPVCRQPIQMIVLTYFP

MDA-MB-231 [11] = experiment: Antiproliferative activity against human MDA-MB-231 cells transfected with MDM2 siRNA assessed as cell growth inhibition after 4 days by WST-8 assay; format: functional, cell-based; conditions: MDA-MB-231, 96 h; outline: as §2
[12] = molecular target: T2, Protein cereblon/Eukaryotic peptide chain release factor GTP-binding subunit ERF3A/DNA damage-binding protein 1/Cullin-4A (Homo sapiens) (UniProt Q96SW2+Q16531+Q13619+P15170); experiment: Protac activity at GSPT1/CUL4/DDB1/CRBN in human RS4:11/IRMI-2 cells harboring p53 hotspot mutation Y236H/R249G assessed as decrease in GSPT1 protein level after 2 hrs by Western blot analysis; format: cell-based
Outline: (§3)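 RS4;11 (wild-type p53) or RS4;11/IRMI-2 (MDM2 inhibitor-resistant derivative, mutant p53) cells kept in RPMI 1640 with 10% FBS at 37 °C, 5% CO₂. 2×10^6 cells/well treated at the indicated concentrations and times, then lysed in ice-cold lysis buffer with protease inhibitor. GSPT1 detected by Western blot with a specific antibody.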

HL-60 = experiment: Antiproliferative activity against human HL60 cells with lack of p53 assessed as cell growth inhibition after 4 days by WST-8 assay; format: functional, cell-based; outline: as §1
MDA-MB-468 [13] = experiment: Antiproliferative activity against human MDA-MB-468 cells harboring mutant p53 assessed as cell growth inhibition after 4 days by WST-8 assay; format: functional, cell-based; outline: as §1
MDA-MB-468 [14] = experiment: Antiproliferative activity against human MDA-MB-468 cells assessed as cell growth inhibition after 4 days in presence of control siRNA for 2 days followed by compound treatment by WST-8 assay; format: functional, cell-based; outline: as §2
[15] = molecular target: T1, E3 ubiquitin-protein ligase Mdm2; experiment: Induction of MDM2 degradation in human RS4:11 cells assessed as upregulation of p53 at 1000 to 3000 nM after 1 hr by Western blot analysis; format: cell-based
Outline: (§4)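 Western blots of MDM2 and p53 protein were run on RS4;11 cells (wild-type p53) in RPMI 1640 with 10% FBS. 2×10^6 cells/well were treated at the indicated concentrations for 1 h or 2 h. Lysis was in ice-cold buffer with protease inhibitor, followed by probing with specific antibodies.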
Target sequence in this assay (Q00987 whole entry, looked up, the tested form may be a part): as the sequence (Q00987 whole entry, the tested form may be a part) above

MDA-MB-231 [16] = experiment: Antiproliferative activity against human MDA-MB-231 cells harboring mutant p53 assessed as cell growth inhibition without interaction with cereblon after 4 days by WST-8 assay; format: functional, cell-based; conditions: MDA-MB-231, 96 h
RS4-11 [17] = experiment: Antiproliferative activity against human RS4:11 cells expressing wild type p53 assessed as cell growth inhibition without interaction with cereblon after 4 days by WST-8 assay; format: functional, cell-based; conditions: RS4-11, 96 h; outline: as §1
RS4-11 [18] = experiment: Antiproliferative activity against human RS4:11 cells expressing wild type p53 assessed as cell growth inhibition after 4 days by WST-8 assay; format: functional, cell-based; conditions: RS4-11, 96 h; outline: as §1
MV4-11 = experiment: Antiproliferative activity against human MV4-11 cells expressing wild type p53 assessed as cell growth inhibition after 4 days by WST-8 assay; format: functional, cell-based; conditions: MV4-11, 96 h; outline: as §1
Homo sapiens = organism: Homo sapiens; experiment: (§5) Antiproliferative activity against human RS4:11/IRMI-2 cells harboring p53 hotspot mutation Y236H/R249G assessed as cell growth inhibition after 4 days by WST-8 assay; format: functional, cell-based; outline: as §1
MDA-MB-231 [19] = experiment: Antiproliferative activity against human MDA-MB-231 cells assessed as cell growth inhibition after 4 days in presence of control siRNA for 3 days followed by compound treatment by WST-8 assay; format: functional, cell-based
[20] = molecular target: T2, Protein cereblon/Eukaryotic peptide chain release factor GTP-binding subunit ERF3A/DNA damage-binding protein 1/Cullin-4A (Homo sapiens); experiment: Protac activity at GSPT1/CUL4/DDB1/CRBN in human RS4:11 cells expressing wild type p53 assessed as decrease in GSPT1 protein level after 2 hrs by Western blot analysis; format: cell-based; outline: as §3
MOLM-13 = experiment: Antiproliferative activity against human MOLM13 cells expressing wild type p53 assessed as cell growth inhibition after 4 days by WST-8 assay; format: functional, cell-based; conditions: MOLM-13, 96 h; outline: as §1
[21] = molecular target: T1, E3 ubiquitin-protein ligase Mdm2; experiment: Induction of MDM2 degradation in human RS4:11 cells assessed as upregulation of MDM2 at 1000 to 3000 nM after 1 hr by Western blot analysis; format: cell-based; outline: as §4
Target sequence in this assay (Q00987 whole entry, looked up, the tested form may be a part): as the sequence (Q00987 whole entry, the tested form may be a part) above

RS4-11 [22] = experiment: Antiproliferative activity against human RS4:11 cells expressing wild type p53 assessed as MDM2-independent cell growth inhibition after 4 days by WST-8 assay; format: functional, cell-based; conditions: RS4-11, 96 h; outline: as §1
MDA-MB-468 [23] = experiment: Antiproliferative activity against human MDA-MB-468 cells transfected with CRBN siRNA LQ-021086-11-0002 assessed as cell growth inhibition after 4 days by WST-8 assay; format: functional, cell-based; conditions: MDA-MB-468, 96 h; outline: as §2
MDA-MB-231 [24] = experiment: Antiproliferative activity against human MDA-MB-231 cells assessed as cell growth inhibition after 4 days in presence of control siRNA for 2 days followed by compound treatment by WST-8 assay; format: functional, cell-based; outline: as §2
[25] = molecular target: T2, Protein cereblon/Eukaryotic peptide chain release factor GTP-binding subunit ERF3A/DNA damage-binding protein 1/Cullin-4A (Homo sapiens); experiment: Protac activity at GSPT1/CUL4/DDB1/CRBN in human RS4:11 cells expressing wild type p53 assessed as decrease in GSPT1 protein level at 1 to 3 uM after 24 hrs by Western blot analysis; format: cell-based; outline: as §3
[26] = molecular target: Eukaryotic peptide chain release factor GTP-binding subunit ERF3A (Homo sapiens, UniProt P15170); experiment: Induction of GSPT1 degradation in human RS4:11 cells measured after 24 hrs by Western blot analysis; format: cell-based
[27] = molecular target: T2, Protein cereblon/Eukaryotic peptide chain release factor GTP-binding subunit ERF3A/DNA damage-binding protein 1/Cullin-4A (Homo sapiens); experiment: Protac activity at GSPT1/CUL4/DDB1/CRBN in human RS4:11/IRMI-2 cells harboring p53 hotspot mutation Y236H/R249G assessed as decrease in GSPT1 protein level at 1 to 3 uM after 24 hrs by Western blot analysis; format: cell-based; outline: as §3
[28] = as §5; format: functional, cell-based; conditions: RS4-11, 96 h; outline: as §1

T2 sequence (P15170 whole entry, looked up): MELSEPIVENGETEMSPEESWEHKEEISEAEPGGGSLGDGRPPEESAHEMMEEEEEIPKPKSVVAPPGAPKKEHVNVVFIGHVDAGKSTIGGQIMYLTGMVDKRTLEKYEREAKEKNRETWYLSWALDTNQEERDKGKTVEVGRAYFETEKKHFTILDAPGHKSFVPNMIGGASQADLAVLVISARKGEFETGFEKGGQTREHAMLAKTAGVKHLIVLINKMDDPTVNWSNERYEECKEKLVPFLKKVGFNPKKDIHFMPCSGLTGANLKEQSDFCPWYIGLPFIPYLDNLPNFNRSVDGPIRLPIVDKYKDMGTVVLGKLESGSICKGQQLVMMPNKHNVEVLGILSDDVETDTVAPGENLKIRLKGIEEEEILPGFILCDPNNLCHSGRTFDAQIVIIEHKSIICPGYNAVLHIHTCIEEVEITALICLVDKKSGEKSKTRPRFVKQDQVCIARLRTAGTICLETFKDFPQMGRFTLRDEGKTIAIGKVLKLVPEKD
T2 sequence (Q13619 whole entry, looked up): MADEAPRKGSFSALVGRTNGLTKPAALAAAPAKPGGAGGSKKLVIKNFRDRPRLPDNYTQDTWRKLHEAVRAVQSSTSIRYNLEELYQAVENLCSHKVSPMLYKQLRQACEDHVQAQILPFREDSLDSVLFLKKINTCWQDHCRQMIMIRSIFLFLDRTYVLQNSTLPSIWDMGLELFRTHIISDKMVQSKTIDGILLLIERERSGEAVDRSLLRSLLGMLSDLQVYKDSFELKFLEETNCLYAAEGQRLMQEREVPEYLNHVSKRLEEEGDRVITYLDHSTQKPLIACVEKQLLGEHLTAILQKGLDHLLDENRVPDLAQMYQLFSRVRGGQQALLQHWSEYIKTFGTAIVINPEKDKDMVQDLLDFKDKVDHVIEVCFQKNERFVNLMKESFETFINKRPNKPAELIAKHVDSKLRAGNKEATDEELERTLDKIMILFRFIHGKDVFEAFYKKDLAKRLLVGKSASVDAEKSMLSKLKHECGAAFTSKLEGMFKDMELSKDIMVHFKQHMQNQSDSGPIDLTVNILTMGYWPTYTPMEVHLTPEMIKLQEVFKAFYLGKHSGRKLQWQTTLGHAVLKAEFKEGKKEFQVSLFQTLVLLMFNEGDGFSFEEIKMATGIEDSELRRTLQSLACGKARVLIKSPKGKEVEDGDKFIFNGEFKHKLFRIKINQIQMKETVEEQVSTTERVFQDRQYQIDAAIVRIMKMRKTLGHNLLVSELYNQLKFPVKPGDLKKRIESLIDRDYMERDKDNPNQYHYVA
T2 sequence (Q16531 whole entry, looked up): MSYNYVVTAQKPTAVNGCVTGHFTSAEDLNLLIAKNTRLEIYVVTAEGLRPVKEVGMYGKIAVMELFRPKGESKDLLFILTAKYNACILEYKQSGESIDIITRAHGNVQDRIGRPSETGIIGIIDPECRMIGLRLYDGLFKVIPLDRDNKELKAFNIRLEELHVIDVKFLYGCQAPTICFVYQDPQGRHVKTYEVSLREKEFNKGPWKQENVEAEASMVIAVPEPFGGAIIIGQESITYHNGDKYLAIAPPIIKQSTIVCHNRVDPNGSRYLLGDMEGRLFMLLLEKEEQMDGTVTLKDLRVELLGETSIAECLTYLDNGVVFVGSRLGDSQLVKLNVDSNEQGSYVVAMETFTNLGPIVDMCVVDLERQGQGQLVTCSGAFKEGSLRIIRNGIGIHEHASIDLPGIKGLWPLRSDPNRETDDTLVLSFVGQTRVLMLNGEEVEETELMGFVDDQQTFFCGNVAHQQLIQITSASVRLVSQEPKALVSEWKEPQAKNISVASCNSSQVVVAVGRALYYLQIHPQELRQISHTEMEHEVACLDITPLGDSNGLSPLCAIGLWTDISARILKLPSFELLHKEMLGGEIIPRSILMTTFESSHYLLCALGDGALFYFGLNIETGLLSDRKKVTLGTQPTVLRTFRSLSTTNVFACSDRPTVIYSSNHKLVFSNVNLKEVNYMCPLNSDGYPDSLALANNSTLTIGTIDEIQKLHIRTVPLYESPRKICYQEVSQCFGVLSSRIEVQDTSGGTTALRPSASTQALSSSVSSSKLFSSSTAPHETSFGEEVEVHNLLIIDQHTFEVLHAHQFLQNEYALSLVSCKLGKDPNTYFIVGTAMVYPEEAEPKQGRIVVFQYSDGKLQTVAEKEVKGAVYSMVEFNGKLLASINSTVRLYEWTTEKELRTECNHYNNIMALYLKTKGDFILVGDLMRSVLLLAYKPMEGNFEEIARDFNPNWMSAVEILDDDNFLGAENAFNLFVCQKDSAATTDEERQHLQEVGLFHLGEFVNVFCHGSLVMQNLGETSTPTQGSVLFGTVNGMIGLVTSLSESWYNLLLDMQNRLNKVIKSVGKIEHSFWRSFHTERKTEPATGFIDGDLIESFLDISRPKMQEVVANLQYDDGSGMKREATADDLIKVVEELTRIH
T2 sequence (Q96SW2 whole entry, looked up): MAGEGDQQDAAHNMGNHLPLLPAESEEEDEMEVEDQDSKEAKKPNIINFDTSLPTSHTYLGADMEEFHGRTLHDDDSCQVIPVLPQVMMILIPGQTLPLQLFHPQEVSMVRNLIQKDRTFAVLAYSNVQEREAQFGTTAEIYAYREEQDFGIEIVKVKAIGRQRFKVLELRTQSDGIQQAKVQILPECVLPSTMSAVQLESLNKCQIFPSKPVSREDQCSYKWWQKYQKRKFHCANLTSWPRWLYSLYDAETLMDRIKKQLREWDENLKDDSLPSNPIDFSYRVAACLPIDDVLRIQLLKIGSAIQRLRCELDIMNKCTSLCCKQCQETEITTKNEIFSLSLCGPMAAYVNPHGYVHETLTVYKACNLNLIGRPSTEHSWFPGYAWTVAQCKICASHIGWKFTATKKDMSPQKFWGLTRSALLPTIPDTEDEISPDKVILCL
Eukaryotic peptide chain release factor GTP-binding subunit ERF3A, sequence (P15170 whole entry): as the sequence (P15170 whole entry, looked up) above

CNC(=O)[C@@H]1NC2(CCCCC2)[C@@]2(C(=O)Nc3cc(Cl)ccc32)[C@H]1c1cccc(Cl)c1F
IC50 [1]: > 10000 nM | growth inhibition (GI) (MDA-MB-231 [2]): inactive | IC50 [3]: 9580 nM | IC50 (MDA-MB-468 [4]): > 10000 nM | IC50 (MDA-MB-468 [5]): > 3000 nM | IC50 (MDA-MB-231 [6]): > 3000 nM | IC50 (MDA-MB-231 [7]): > 3000 nM | IC50 (MDA-MB-468 [8]): > 10000 nM | IC50 (MDA-MB-468 [9]): > 3000 nM | IC50 [10]: 48.1 nM | IC50 (MDA-MB-231 [11]): > 10000 nM | Activity [12]: inactive | growth inhibition (GI) (HL-60): inactive | growth inhibition (GI) (MDA-MB-468 [13]): inactive | IC50 (MDA-MB-468 [14]): > 10000 nM | Activity [15]: Active | IC50 (MDA-MB-231 [16]): > 10000 nM | IC50 (RS4-11 [17]): 1110 nM | IC50 (RS4-11 [18]): 669 nM | IC50 (MV4-11): 898 nM | growth inhibition (GI) (Homo sapiens): inactive | IC50 (MDA-MB-231 [19]): > 3000 nM | Activity [20]: inactive | IC50 (MOLM-13): 1240 nM | Activity [21]: inactive | IC50 (RS4-11 [22]): 1490 nM | IC50 (MDA-MB-468 [23]): > 3000 nM | IC50 (MDA-MB-231 [24]): > 10000 nM

O=C1CCC(N2Cc3c(NC(=O)[C@@H]4NC5(CCCCC5)[C@@]5(C(=O)Nc6cc(Cl)ccc65)[C@H]4c4cccc(Cl)c4F)cccc3C2=O)C(=O)N1 (some centres not stated)
Activity [25]: Active | DC50 [26]: 2300 nM | Activity [27]: Active | IC50 (RS4-11 [18]): 760 nM | IC50 [28]: 2580 nM

O=C1CCC(N2Cc3c(CCCOCCNC(=O)[C@@H]4NC5(CCCCC5)[C@@]5(C(=O)Nc6cc(Cl)ccc65)[C@H]4c4cccc(Cl)c4F)cccc3C2=O)C(=O)N1 (some centres not stated)
Activity [12]: Active | DC50 [26]: 1.8 nM | IC50 (RS4-11 [18]): 3.6 nM | IC50 [28]: 3.5 nM | Activity [20]: Active

CN1C(=O)CCC(N2Cc3c(CCCCCNC(=O)[C@@H]4NC5(CCCCC5)[C@@]5(C(=O)Nc6cc(Cl)ccc65)[C@H]4c4cccc(Cl)c4F)cccc3C2=O)C1=O (some centres not stated)
IC50 [3]: 6850 nM | IC50 (MDA-MB-468 [8]): > 10000 nM | IC50 (MDA-MB-231 [16]): > 10000 nM | IC50 (RS4-11 [17]): 2490 nM

O=C1CCC(N2Cc3c(CCCOCCOCCNC(=O)[C@@H]4NC5(CCCCC5)[C@@]5(C(=O)Nc6cc(Cl)ccc65)[C@H]4c4cccc(Cl)c4F)cccc3C2=O)C(=O)N1 (some centres not stated)
Activity [12]: Active | DC50 [26]: 1.2 nM | IC50 (RS4-11 [18]): 4.9 nM | IC50 [28]: 4.9 nM | Activity [20]: Active

O=C1CCC(N2Cc3c(CCCNC(=O)[C@@H]4NC5(CCCCC5)[C@@]5(C(=O)Nc6cc(Cl)ccc65)[C@H]4c4cccc(Cl)c4F)cccc3C2=O)C(=O)N1 (some centres not stated)
Activity [25]: Active | DC50 [26]: 120 nM | Activity [27]: Active | IC50 (RS4-11 [18]): 130 nM | IC50 [28]: 180 nM
